Activity data for 7 compounds are collected here from ChEMBL document CHEMBL4665830, “Self-Adjuvanting Cancer Vaccines from Conjugation-Ready Lipid A Analogues and Synthetic Long Peptides” (J Med Chem, 2020).

Active and inactive are the calls of the source. The rule behind the calls is not given here. Where a SMILES comes first, the peptide text is derived from it. [ ]: non-standard residue; d: D form. The star is where a group is joined. X1 = CCCCCCCCCCC[C@H](CC(=O)N[C@H]1[C@H](OC[C@H](NC(=O)C[C@@H](CCCCCCCCCCC)OC(=O)CCCCCCCCC)C(=O)O)O[C@H](CNC(=O)COCCOCCOCCNC(=O)CCCN2C(=O)CC(*)C2=O)[C@@H](OP(=O)(O)O)[C@@H]1OC(=O)C[C@@H](CCCCCCCCCCC)OC(=O)CCCCCCCCC)OC(=O)CCCCCCCCC; X2 = CCCCCCCCCCC[C@H](CC(=O)N[C@H]1[C@H](OC[C@H](NC(=O)C[C@@H](CCCCCCCCCCC)OC(=O)CCCCCCCCC)C(=O)O)O[C@H](COC(=O)COCCOCCOCCNC(=O)CCCN2C(=O)CC(*)C2=O)[C@@H](OP(=O)(O)O)[C@@H]1OC(=O)C[C@@H](CCCCCCCCCCC)OC(=O)CCCCCCCCC)OC(=O)CCCCCCCCC; Mpa = O=C(O)CCS

Test [1] addresses T1, Toll-like receptor 4 (Mus musculus) (UniProt Q9QUK6).
T1 sequence (whole entry): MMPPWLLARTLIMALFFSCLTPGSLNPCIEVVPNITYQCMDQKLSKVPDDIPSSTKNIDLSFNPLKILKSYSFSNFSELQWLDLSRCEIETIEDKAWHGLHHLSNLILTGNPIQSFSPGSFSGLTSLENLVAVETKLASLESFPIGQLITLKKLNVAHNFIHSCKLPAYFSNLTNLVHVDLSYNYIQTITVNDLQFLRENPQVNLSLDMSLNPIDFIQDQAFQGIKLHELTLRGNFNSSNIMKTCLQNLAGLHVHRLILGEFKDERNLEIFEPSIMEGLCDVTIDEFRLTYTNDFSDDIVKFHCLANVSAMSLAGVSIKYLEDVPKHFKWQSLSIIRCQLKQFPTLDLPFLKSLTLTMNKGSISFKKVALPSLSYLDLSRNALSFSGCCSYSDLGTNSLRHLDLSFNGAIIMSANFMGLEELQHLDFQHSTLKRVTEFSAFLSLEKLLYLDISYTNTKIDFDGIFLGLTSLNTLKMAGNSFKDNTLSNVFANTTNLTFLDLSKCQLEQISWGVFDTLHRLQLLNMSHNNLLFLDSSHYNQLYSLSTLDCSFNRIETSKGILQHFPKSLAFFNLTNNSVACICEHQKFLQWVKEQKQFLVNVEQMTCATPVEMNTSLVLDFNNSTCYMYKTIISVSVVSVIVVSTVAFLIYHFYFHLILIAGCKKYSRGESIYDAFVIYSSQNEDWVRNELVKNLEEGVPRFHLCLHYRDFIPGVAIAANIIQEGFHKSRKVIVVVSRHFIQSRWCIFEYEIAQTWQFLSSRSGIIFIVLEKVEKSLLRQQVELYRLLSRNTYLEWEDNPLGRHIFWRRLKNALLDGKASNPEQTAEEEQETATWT
The test can be described thus: Activation of TLR4 in C57BL/6 mouse dendritic cells assessed as induction of IL-12p40 secretion at 0.098 to 100 nM incubated for 24 hrs by ELISA. To be noted: Dendritic cell, dose nM 0.098-100, time 24.0 hrs. The gist of the method:
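D1 cells (immature spleen-derived DC line, C57BL/6 H-2b), 50 000 per well in R1-supplemented IMDM, given an equal volume of 2x compound in medium (500 μM DMSO stocks, sonicated 15 min). Incubated 24 h at 37 °C; IL-12p40 in supernatant measured by ELISA. MPLA served as TLR4 control; unconjugated peptide as negative control.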
On the technique in general: ELISA stands for enzyme-linked immunosorbent assay.

The test system of test [2] is Mus musculus. The test can be described thus: Induction of T-cell activation in C57BL/6 mouse assessed as increase in SIINFEKL-specific CD8+ T cells level in inguinal lymph nodes at 5 nmol dosed intradermally followed by booster dose after 14 days and 1 week later injection of cells loaded with SIINFEKL peptide and measured after 18 hrs post last dose by CFSE staining based flow cytometric analysis. In kind it is functional, organism-based. To be noted: time 21.0 day.

In test [3] the test system is Mus musculus. The experiment in a line: Induction of T-cell activation in C57BL/6 mouse assessed as induction of specific killing of the SIINFEKL-loaded target cells in spleen at 5 nmol dosed intradermally followed by booster dose after 14 days and 1 week later injection of cells loaded with SIINFEKL peptide and measured after 18 hrs post last dose by CFSE staining based flow cytometric analysis. It counts as functional, organism-based. The following applies: time 21.0 day. (In general: Flow cytometry measures light scatter and fluorescence of single cells or particles in a stream.)

For test [4], the system named is Mus musculus. The test can be described thus: Induction of T-cell activation in C57BL/6 mouse assessed as induction of differentiation into effector memory T cells at 5 nmol dosed intradermally followed by booster dose after 14 days and measured after 7 days. In kind it is functional, organism-based. The following applies: time 21.0 day.
Test [5] relates to Mus musculus. The test can be described thus: Induction of T-cell activation in C57BL/6 mouse assessed as induction of differentiation into memory CD127+/KLRG1low responses at 5 nmol dosed intradermally followed by booster dose after 14 days and measured after 7 days. In kind it is functional, organism-based. To be noted: time 21.0 day.
Test [6] deals with Mus musculus. The test can be described thus: Induction of T-cell activation in C57BL/6 mouse assessed as induction of SIINFEKL-specific T-cell responses in inguinal lymph nodes at 5 nmol dosed intradermally followed by booster dose after 14 days and measured after 8 days. It counts as functional, organism-based. The following applies: time 22.0 day.
In test [7] the test system is Mus musculus. The experiment in a line: Induction of T-cell activation in C57BL/6 mouse assessed as induction of SIINFEKL-specific T-cell responses in spleen at 5 nmol dosed intradermally followed by booster dose after 14 days and measured after 8 days. In kind it is functional, organism-based. To be noted: time 22.0 day.
Test [8] has as its system Mus musculus. The test can be described thus: Induction of T-cell activation in C57BL/6 mouse assessed as induction of SIINFEKL-specific T-cell responses in blood at 5 nmol dosed intradermally. It counts as functional, organism-based.
Test [9] relates to Mus musculus. The experiment in a line: Induction of T-cell activation in C57BL/6 mouse assessed as induction of SIINFEKL-specific T-cell responses in blood at 5 nmol dosed intradermally followed by booster dose after 14 days and measured after 7 days. It counts as functional, organism-based. To be noted: time 21.0 day.
A further test has as its system B3Z. The experiment in a line: Induction of T-cell activation in SIINFEKL-specific mouse B3Z cells at 0.875 to 7 uM by colorimetry based in-vitro antigen presentation assay. It counts as functional. The following applies: dose microM 0.875-7.

For `CCCCCCCCCCC[C@H](CC(=O)N[C@H]1[C@H](OC[C@H](NC(=O)C[C@@H](CCCCCCCCCCC)OC(=O)CCCCCCCCC)C(=O)O)O[C@H](CNC(=O)COCCOCCOCCNC(C)=O)[C@@H](OP(=O)(O)O)[C@@H]1OC(=O)C[C@@H](CCCCCCCCCCC)OC(=O)CCCCCCCCC)OC(=O)CCCCCCCCC`, the outcome in test [1] (filed as activator) was Active.

As for `CCCCCCCCCCC[C@H](CC(=O)N[C@H]1[C@H](OC[C@H](NC(=O)C[C@@H](CCCCCCCCCCC)OC(=O)CCCCCCCCC)C(=O)O)O[C@H](COC(=O)COCCOCCOCCNC(C)=O)[C@@H](OP(=O)(O)O)[C@@H]1OC(=O)C[C@@H](CCCCCCCCCCC)OC(=O)CCCCCCCCC)OC(=O)CCCCCCCCC`, the outcome in test [1] (filed as activator) was Active.

On to `CCCCCCCCCCC[C@@H](O)CC(=O)N[C@@H]1[C@@H](OC(=O)C[C@H](O)CCCCCCCCCCC)[C@H](O)[C@@H](CO[C@@H]2O[C@H](CO)[C@@H](OP(=O)(O)O)[C@H](OC(=O)C[C@@H](CCCCCCCCCCC)OC(=O)CCCCCCCCC)[C@H]2NC(=O)C[C@@H](CCCCCCCCCCC)OC(=O)CCCCCCCCC)O[C@H]1O`, for which the result in [1] (filed as activator) was Active.

With `CCCCCCCCCCC[C@H](CC(=O)N[C@H]1[C@H](OC[C@H](NC(=O)C[C@@H](CCCCCCCCCCC)OC(=O)CCCCCCCCC)C(=O)O)O[C@H](CNC(=O)COCCOCCOCCNC(=O)CCCN2C(=O)CC(SCCC(=O)N[C@@H](CC(=O)O)C(=O)N[C@@H](CCC(=O)O)C(=O)N[C@H](C(=O)N[C@@H](CO)C(=O)NCC(=O)N[C@@H](CC(C)C)C(=O)N[C@@H](CCC(=O)O)C(=O)N[C@@H](CCC(N)=O)C(=O)N[C@@H](CC(C)C)C(=O)N[C@@H](CCC(=O)O)C(=O)N[C@@H](CO)C(=O)N[C@H](C(=O)N[C@H](C(=O)N[C@@H](CC(N)=O)C(=O)N[C@@H](Cc3ccccc3)C(=O)N[C@@H](CCC(=O)O)C(=O)N[C@@H](CCCCN)C(=O)N[C@@H](CC(C)C)C(=O)N[C@@H](C)C(=O)N[C@@H](C)C(=O)N[C@@H](C)C(=O)N[C@@H](C)C(=O)N[C@@H](C)C(=O)N[C@@H](CCCCN)C(N)=O)[C@@H](C)CC)[C@@H](C)CC)C(C)C)C2=O)[C@@H](OP(=O)(O)O)[C@@H]1OC(=O)C[C@@H](CCCCCCCCCCC)OC(=O)CCCCCCCCC)OC(=O)CCCCCCCCC` (stereo not given in full) ([Mpa](X1)DEVSGLEQLESIINFEKLAAAAAK-NH2), the result with Mus musculus [2], in the test with Mus musculus [3], in the test on Mus musculus [4], in the test on Mus musculus [5], with Mus musculus [6] and with Mus musculus [7] was Active. For the same compound, the result with Mus musculus [8], with Mus musculus [9] and in the test on B3Z was Active. In addition, in test [1], the outcome was inactive.

With `CCCCCCCCCCC[C@H](CC(=O)N[C@H]1[C@H](OC[C@H](NC(=O)C[C@@H](CCCCCCCCCCC)OC(=O)CCCCCCCCC)C(=O)O)O[C@H](COC(=O)CCCCCCCCCCNC(C)=O)[C@@H](OP(=O)(O)O)[C@@H]1OC(=O)C[C@@H](CCCCCCCCCCC)OC(=O)CCCCCCCCC)OC(=O)CCCCCCCCC`, the result in test [1] was inactive.

On to `CCCCCCCCCCC[C@H](CC(=O)N[C@H]1[C@H](OC[C@H](NC(=O)C[C@@H](CCCCCCCCCCC)OC(=O)CCCCCCCCC)C(=O)O)O[C@H](COC(=O)COCCOCCOCCNC(=O)CCCN2C(=O)CC(SCCC(=O)N[C@@H](CC(=O)O)C(=O)N[C@@H](CCC(=O)O)C(=O)N[C@H](C(=O)N[C@@H](CO)C(=O)NCC(=O)N[C@@H](CC(C)C)C(=O)N[C@@H](CCC(=O)O)C(=O)N[C@@H](CCC(N)=O)C(=O)N[C@@H](CC(C)C)C(=O)N[C@@H](CCC(=O)O)C(=O)N[C@@H](CO)C(=O)N[C@H](C(=O)N[C@H](C(=O)N[C@@H](CC(N)=O)C(=O)N[C@@H](Cc3ccccc3)C(=O)N[C@@H](CCC(=O)O)C(=O)N[C@@H](CCCCN)C(=O)N[C@@H](CC(C)C)C(=O)N[C@@H](C)C(=O)N[C@@H](C)C(=O)N[C@@H](C)C(=O)N[C@@H](C)C(=O)N[C@@H](C)C(=O)N[C@@H](CCCCN)C(N)=O)[C@@H](C)CC)[C@@H](C)CC)C(C)C)C2=O)[C@@H](OP(=O)(O)O)[C@@H]1OC(=O)C[C@@H](CCCCCCCCCCC)OC(=O)CCCCCCCCC)OC(=O)CCCCCCCCC` (stereo not given in full) ([Mpa](X2)DEVSGLEQLESIINFEKLAAAAAK-NH2), for which the result in the test on Mus musculus [4], with Mus musculus [5], in the test with Mus musculus [6], with Mus musculus [7], with Mus musculus [8] and with Mus musculus [9] was Active. The result (with B3Z; in test [1] (filed as activator)) was Active.

For `CCCCCCCCCCC[C@H](CC(=O)N[C@H]1[C@H](OC[C@H](NC(=O)C[C@@H](CCCCCCCCCCC)OC(=O)CCCCCCCCC)C(=O)O)O[C@H](CO)[C@@H](OP(=O)(O)O)[C@@H]1OC(=O)C[C@@H](CCCCCCCCCCC)OC(=O)CCCCCCCCC)OC(=O)CCCCCCCCC`, the result (in the test on Mus musculus [8]; in the test with B3Z; in [1] (filed as activator)) was Active.
